The values below come from ChEMBL document CHEMBL1152561, “Evaluation of delocalized lipophilic cationic dyes as delivery vehicles for photosensitizers to mitochondria” (Bioorg Med Chem, 2009).

Activity calls are given as the source filed them. The rule behind the calls is not given here.

Data set [1] relates to R3230AC. The experiment in a line: Phototoxicity in rat R3230AC cells irradiated with halogen lamp pretreated 24 hrs before irradiation by MTT assay. The data set is classed as functional, cell-based. Conditions: light or radiation study. An outline of the steps: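 Cells were seeded at 1.0–1.5 × 10^4 per well, grown 24 h, then given 1–20 µM dye in complete medium for 24 h. After two saline rinses, cells in clear medium were irradiated with halogen broadband light (400–850 nm, water-filtered) at 3 mW cm−2 for 1 h while orbiting. They were refed and grown 24 h more. Viability was read by MTT as a percentage of light-exposed dye-free controls.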
For orientation: Tetrazolium assays rely on reduction of a dye to a coloured formazan, in cell work by metabolically active cells.

Data set [2] is described as follows: n-Octanol-phosphate buffer partition coefficient, log D at pH 7.4 by shake-flask method. The data set is classed as physicochemical. An outline of the steps: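 Dye was added to saturation in equal volumes (2 mL) of n-octanol and pH 7.4 phosphate buffer. The mixture was sonicated 30 min and left to settle 4 h. Each layer was diluted in dichloromethane and absorbance measured. Log D7.4 was taken from the ratio of absorbances between the two layers.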

Data set [3] has as its system R3230AC. The experiment in a line: Cytotoxicity against rat R3230AC cells up to 20 uM for 24 hrs in dark. The data set is classed as functional, cell-based.
In data set [4] the test system is R3230AC. The experiment in a line: Cellular uptake in rat R3230AC cells measured per cell at 10 uM after 24 hrs. The format is ADME, cell-based. The essentials: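 R3230AC cells were grown in α-MEM with 10% bovine growth serum at 37 °C and 5% CO2. Dyes were diluted from 2 mM DMSO stocks. Intracellular dye content was measured by fluorescence at dye-appropriate excitation and emission wavelengths and converted using a fluorescence calibration curve.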

Data set [5] deals with R3230AC. The experiment in a line: Stability in rat R3230AC cell lysate at 10 uM after 24 hrs. The data set is classed as ADME, cell-based. An outline of the steps: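 Cells seeded at 2.0–3.0 × 10^4 per well were grown 24 h, then exposed to dye in complete medium for 24 h. After two 0.9% NaCl rinses, cells were lysed in DMSO. Fluorescence (excitation 550 nm, emission 555–750 nm) was compared with dye in DMSO, including the ratio of the 580 and 650 nm peaks.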

In the case of `CN(C)c1ccc2cc3ccc(N(C)C)cc3nc2c1`, in data set [1], the IC50 is 2.29 µM. For the same compound, in data set [2], the logD is -0.99.
For `CCN(CC)c1ccc2c(-c3ccccc3C(C)=O)c3ccc(=[N+](CC)CC)cc-3oc2c1`, in data set [3], the outcome was inactive.
`CN(C)c1ccc2cc3ccc(N(C)C)cc3[n+](CCCOc3ccc(-c4c5nc(c(-c6ccccc6)c6ccc([nH]6)c(-c6ccccc6)c6nc(c(-c7ccccc7)c7ccc4[nH]7)C=C6)C=C5)cc3)c2c1.[I-]`: the IC50 in data set [1] came to 3.28 µM. In data set [2], the pH-dependent lipophilicity (logD) was determined as 0.79. Also, the Activity in data set [4] amounted to 68.2 fmol.
As for `Oc1ccc(-c2c3nc(c(-c4ccccc4)c4ccc([nH]4)c(-c4ccccc4)c4nc(c(-c5ccccc5)c5ccc2[nH]5)C=C4)C=C3)cc1`, in data set [2], the logD is 2.3. In data set [3], the result was inactive. In data set [4], this compound showed an Activity of 5.6 fmol.
For the compound `CCN(CC)c1ccc2c(-c3ccccc3C(=O)O)c3ccc(=[N+](CC)CC)cc-3oc2c1` [RHODAMINE B], the logD in data set [2] amounted to 2.2.
Turning to `CCN(CC)c1ccc2c(-c3ccccc3C(=O)OCCCOc3ccc(-c4c5nc(c(-c6ccccc6)c6ccc([nH]6)c(-c6ccccc6)c6nc(c(-c7ccccc7)c7ccc4[nH]7)C=C6)C=C5)cc3)c3ccc(=[N+](CC)CC)cc-3oc2c1.[I-]`, the Stability result in data set [5] is “Stable”. The IC50 in data set [1] worked out at 3.95 µM. In addition, the logD in data set [2] amounted to 3.53. The result in data set [3] was inactive.

As usually defined, the IC50 is the concentration at which inhibition is half-maximal. The logD is lipophilicity at a set pH, counting ionised and neutral species. A higher logD goes with a more lipophilic compound.
